≈ marks a conversion by molar mass, not a printed value.
Key:
Format in all cases: functional
[1] = tested on: Trichosporon asahii; experiment: Antifungal activity against Trichosporon asahii 1188 after 24 hrs by broth microdilution method; settings: Trichosporon asahii, 1188, 24 h
In short: (§1)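 Microdilution broth per CLSI M27-A3 (yeasts) or M38-A2 (moulds) in RPMI 1640 with glutamine, buffered to pH 7.0 with 0.165 mol MOPS. Compounds were in DMSO. Final inoculum was 5 × 10³ ± 0.2 CFU/mL. Other conditions matched the antibacterial assay, with MIC as IC₉₀ read visually and at 540 nm. Determined twice, in duplicate.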

[2] = tested on: Trichophyton mentagrophytes; experiment: Antifungal activity against Trichophyton mentagrophytes 445 after 24 hrs by broth microdilution method; settings: Trichophyton mentagrophytes, 445, 24 h
[3] = tested on: Staphylococcus aureus; experiment: Antibacterial activity against Staphylococcus aureus CCM 4516/08 after 24 hrs by broth microdilution method; settings: CCM 4516/08, 24 h
In short: (§2)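 Microdilution broth method modified from M07-A07, in Mueller-Hinton broth at pH 7.4 (±0.2). Compounds were dissolved in DMSO. Inoculum was made in sterile water to 0.5 McFarland (1.5 × 10⁸ CFU/mL). MIC was taken as IC₉₀, meaning ≥90% growth reduction versus the drug-free control. Growth was read visually and by absorbance at 540 nm.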

[4] = tested on: Mycobacterium kansasii; experiment: Antimycobacterial activity against Mycobacterium kansasii 6509/96 after 21 days; settings: 6509/96, 504 h
In short: (§3)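 Micromethod MIC in Sula semisynthetic medium, with compounds added as DMSO solutions at […]. Incubation at 37 °C. Inocula: M. kansasii 235/80 at dilution 10⁻⁴, clinical isolate 6509/96 at 10⁻⁵.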

[5] = tested on: Staphylococcus aureus; experiment: Antibacterial activity against methicillin-resistant Staphylococcus aureus H 5996/08 after 24 hrs by broth microdilution method; settings: H 5996/08, 24 h; in short: as §2
[6] = tested on: Mycobacterium tuberculosis; experiment: Antimycobacterial activity against Mycobacterium tuberculosis H37Rv 331/88 after 14 days; settings: H37Rv 331/88, 336 h
[7] = tested on: Aspergillus fumigatus; experiment: Antifungal activity against Aspergillus fumigatus 231 after 24 hrs by broth microdilution method; settings: Aspergillus fumigatus, 231, 24 h; in short: as §1
[8] = tested on: Staphylococcus epidermidis; experiment: Antibacterial activity against methicillin-resistant Staphylococcus epidermidis H 6966/08 after 24 hrs by broth microdilution method; settings: H 6966/08, 24 h; in short: as §2
[9] = tested on: Staphylococcus epidermidis; experiment: Antibacterial activity against methicillin-resistant Staphylococcus epidermidis H 6966/08 after 48 hrs by broth microdilution method; settings: H 6966/08, 48 h; in short: as §2
[10] = tested on: Nakaseomyces glabratus; experiment: Antifungal activity against Candida glabrata 20/I after 24 hrs by broth microdilution method; in short: as §1
[11] = tested on: Staphylococcus aureus; experiment: Antibacterial activity against Staphylococcus aureus CCM 4516/08 after 48 hrs by broth microdilution method; settings: CCM 4516/08, 48 h
In short: (§4)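 Broth microdilution modified from standard M07-A07 in Mueller-Hinton broth at pH 7.4 (±0.2). Compounds were dissolved in DMSO. Inoculum in sterile water was adjusted to 0.5 McFarland (1.5 × 10⁸ CFU/mL). MIC was taken as IC₉₀, i.e. ≥90% growth reduction versus control, read visually and spectrophotometrically at 540 nm.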

[12] = tested on: Escherichia coli; experiment: Antibacterial activity against Escherichia coli CCM 4517 after 24 hrs by broth microdilution method; settings: CCM 4517, 24 h; in short: as §4
[13] = tested on: Mycobacterium kansasii; experiment: Antimycobacterial activity against Mycobacterium kansasii 235/80 after 14 days; settings: 235/80, 336 h; in short: as §3
[14] = tested on: Staphylococcus aureus; experiment: Antibacterial activity against methicillin-resistant Staphylococcus aureus H 5996/08 after 48 hrs by broth microdilution method; settings: H 5996/08, 48 h; in short: as §2
[15] = tested on: Candida tropicalis; experiment: Antifungal activity against Candida tropicalis 156 after 24 hrs by broth microdilution method; settings: Candida tropicalis, 156, 24 h; in short: as §1
[16] = tested on: Mycobacterium kansasii; experiment: Antimycobacterial activity against Mycobacterium kansasii 6509/96 after 14 days; settings: 6509/96, 336 h; in short: as §3
[17] = tested on: Candida albicans; experiment: Antifungal activity against Candida albicans ATCC 44857 after 24 hrs by broth microdilution method; settings: ATCC 44857, 24 h; in short: as §1
[18] = tested on: Mycobacterium tuberculosis; experiment: Antimycobacterial activity against Mycobacterium tuberculosis H37Rv 331/88 after 21 days; settings: H37Rv 331/88, 504 h
In short: (§5)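 Micromethod in Sula semisynthetic medium, with compounds added as DMSO solutions over a two-fold series from 1000 down to 1. Inoculum for M. avium 330/88 was a 10⁻⁵ dilution. Plates were incubated at 37 °C and MIC was read after 14 and 21 days.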

[19] = tested on: Mycobacterium kansasii; experiment: Antimycobacterial activity against Mycobacterium kansasii 235/80 after 7 days; settings: 235/80, 168 h; in short: as §3
[20] = tested on: Lichtheimia corymbifera; experiment: Antifungal activity against Absidia corymbifera 272 after 24 hrs by broth microdilution method; settings: Lichtheimia corymbifera, 272, 24 h; in short: as §1
[21] = tested on: Mycobacterium avium; experiment: Antimycobacterial activity against isoniazid-, rifampicin-, ofloxacin-, ethambutol-resistant Mycobacterium avium 330/88 after 14 days; settings: 330/88, 336 h; in short: as §5
[22] = tested on: Mycobacterium kansasii; experiment: Antimycobacterial activity against Mycobacterium kansasii 235/80 after 21 days; settings: 235/80, 504 h; in short: as §3
[23] = tested on: Mycobacterium avium; experiment: Antimycobacterial activity against isoniazid-, rifampicin-, ofloxacin-, ethambutol-resistant Mycobacterium avium 330/88 after 21 days; settings: 330/88, 504 h; in short: as §5
[24] = tested on: Pichia kudriavzevii; experiment: Antifungal activity against Candida krusei E58 after 24 hrs by broth microdilution method; settings: E58, 24 h; in short: as §1
[25] = tested on: Mycobacterium kansasii; experiment: Antimycobacterial activity against Mycobacterium kansasii 6509/96 after 7 days; settings: 6509/96, 168 h; in short: as §3

Row | SMILES | MIC [1] [µM] | MIC [2] [µM] | MIC [3] [µM] | MIC [4] [µM] | MIC [5] [µM] | MIC [6] [µM] | MIC [7] [µM] | MIC [8] [µM] | MIC [9] [µM] | MIC [10] [µM] | MIC [11] [µM] | MIC [13] [µM] | MIC [14] [µM] | MIC [16] [µM] | MIC [18] [µM] | MIC [19] [µM] | MIC [21] [µM] | MIC [22] [µM] | MIC [23] [µM] | MIC [25] [µM] | further results
1 | Cc1cc(C)nc(NS(=O)(=O)c2ccc(/N=C/c3cc(Cl)ccc3O)cc2)n1 | > 125 | > 125 | 250 (≈ 104 µg/mL) | 250 (≈ 104 µg/mL) | 125 (≈ 52.1 µg/mL) | 250 (≈ 104 µg/mL) | > 125 | > 500 | > 500 | > 125 | 500 (≈ 208 µg/mL) | 125 (≈ 52.1 µg/mL) | 250 (≈ 104 µg/mL) | 125 (≈ 52.1 µg/mL) | 500 (≈ 208 µg/mL) | 62.5 (≈ 26.1 µg/mL) | 62.5 (≈ 26.1 µg/mL) | 250 (≈ 104 µg/mL) | 125 (≈ 52.1 µg/mL) | 125 (≈ 52.1 µg/mL) | MIC [12]: 500 µM (≈ 208 µg/mL); MIC [15]: > 125 µM; MIC [17]: > 125 µM; MIC [20]: > 125 µM; MIC [24]: > 125 µM
2 | Nc1ccc(S(=O)(=O)Nc2ncccn2)cc1 [SULFADIAZINE] |  |  | 500 (≈ 125 µg/mL) | 8 (≈ 2 µg/mL) | 500 (≈ 125 µg/mL) | 32 (≈ 8.01 µg/mL) |  | > 500 | > 500 |  | > 500 | 16 (≈ 4 µg/mL) | > 500 | 8 (≈ 2 µg/mL) | 62.5 (≈ 15.6 µg/mL) | 16 (≈ 4 µg/mL) | 62.5 (≈ 15.6 µg/mL) | 32 (≈ 8.01 µg/mL) | 62.5 (≈ 15.6 µg/mL) | 8 (≈ 2 µg/mL) | 
3 | O=C(Nc1ccc(S(=O)(=O)Nc2nccs2)cc1)c1cc(Cl)ccc1O | > 125 | > 125 | > 125 | 8 (≈ 3.28 µg/mL) | > 125 | 250 (≈ 102 µg/mL) | > 125 | > 125 | > 125 | > 125 | > 125 | 16 (≈ 6.56 µg/mL) | > 125 | 8 (≈ 3.28 µg/mL) | 250 (≈ 102 µg/mL) | 8 (≈ 3.28 µg/mL) | 250 (≈ 102 µg/mL) | 16 (≈ 6.56 µg/mL) | 250 (≈ 102 µg/mL) | 8 (≈ 3.28 µg/mL) | MIC [15]: > 125 µM; MIC [17]: > 125 µM; MIC [20]: > 125 µM; MIC [24]: > 125 µM
